# Measured values from PMC3730172 (Scientific Reports, 2013).
# Where a chain is given by its changes, count along the chain named. “And” between values parts separate entries of the source, which are not always exact repeats. Identical values can stand only once.
# Key:
# [1] = test system: PPM1A-regulated P38 and JNK-1 phosphorylation in HEK293 cells; type: cell-based, human; settings: HEK293, PPM1A overexpression, 1.5 μM CdCl2 6 h, sorbitol 0.4 M 20 min
# Outline: (§1)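 Transfected HEK293 (Flag-tagged wild-type PPM1A, D239K mutant, or control vector) starved 12 h at 36 h post-transfection, then exposed to 1.5 µM CdCl2 or none for 6 h before sorbitol (0.4 M, 20 min, 37°C). Phospho-P38 and phospho-JNK by immunoblotting of cleared lysates (equal protein, BCA); data from ≥3 experiments.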
# PPM1A D282A = biological target: T1, PPM1A D282A (Homo sapiens, UniProt P35813, D282A); experiment: Dephosphorylation of pp-ERK2 protein by PPM1A D282A in vitro; type: biochemical; settings: 1.5 μM Cd^2+
# T1 sequence (P35813 1-382 D282A): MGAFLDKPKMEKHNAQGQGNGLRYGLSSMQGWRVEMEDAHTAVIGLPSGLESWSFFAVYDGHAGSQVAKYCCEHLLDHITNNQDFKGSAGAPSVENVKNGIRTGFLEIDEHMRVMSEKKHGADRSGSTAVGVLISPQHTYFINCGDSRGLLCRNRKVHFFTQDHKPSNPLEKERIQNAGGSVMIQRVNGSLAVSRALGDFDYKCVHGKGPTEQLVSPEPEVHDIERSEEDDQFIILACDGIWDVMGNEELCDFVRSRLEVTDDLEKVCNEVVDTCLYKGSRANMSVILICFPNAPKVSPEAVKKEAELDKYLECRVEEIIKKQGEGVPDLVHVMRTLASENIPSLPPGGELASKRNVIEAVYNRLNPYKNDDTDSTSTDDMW
# Outline: (§2)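 Recombinant doubly phosphorylated ERK2 as substrate in 0.05 M Tris/0.05 M Bis-Tris/0.1 M acetate, pH 8.0, 37°C, 1 mM Mn2+, with or without 1.5 µM Cd2+; reactions started by adding phosphatase, stopped by boiling in SDS buffer (100°C, 10 min); phospho-ERK (pT/pY) by Western blot; triplicate, mean ± standard error.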
# [2] = biological target: T2, striatum-enriched phosphatase (STEP) (Homo sapiens, UniProt P54829); experiment: Dephosphorylation of pp-ERK2 protein by STEP in vitro; type: biochemical; settings: 1.5 μM Cd^2+, pH 8.0, 37°C
# T2 sequence (P54829 1-565): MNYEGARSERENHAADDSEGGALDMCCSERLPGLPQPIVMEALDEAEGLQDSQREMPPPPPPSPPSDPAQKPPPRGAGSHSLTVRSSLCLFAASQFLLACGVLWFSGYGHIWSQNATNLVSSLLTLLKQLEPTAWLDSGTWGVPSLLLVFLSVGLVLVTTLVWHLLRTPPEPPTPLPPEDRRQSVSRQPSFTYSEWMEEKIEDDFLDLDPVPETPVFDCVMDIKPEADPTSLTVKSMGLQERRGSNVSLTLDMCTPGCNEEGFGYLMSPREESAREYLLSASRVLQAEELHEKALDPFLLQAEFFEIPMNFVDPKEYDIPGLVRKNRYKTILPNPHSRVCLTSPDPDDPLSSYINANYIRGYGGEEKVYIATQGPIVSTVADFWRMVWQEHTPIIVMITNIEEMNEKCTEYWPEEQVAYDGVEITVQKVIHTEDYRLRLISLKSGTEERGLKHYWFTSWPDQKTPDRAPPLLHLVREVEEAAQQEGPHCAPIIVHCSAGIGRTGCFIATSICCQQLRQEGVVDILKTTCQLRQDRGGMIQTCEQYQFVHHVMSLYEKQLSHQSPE
# [3] = test system: PC12 cells overexpressing PPM1A D239K; experiment: Apoptosis assay in PC12 cells overexpressing PPM1A D239K; type: cell-based; settings: overexpression of Cd^2+ insensitive mutant D239K; 1.5 and 2.5 μM, 24 h
# [4] = test system: PPM1A-regulated ERK phosphorylation in HEK293 cells; experiment: EGF-stimulated ERK phosphorylation in PPM1A-overexpressing HEK293 cells; type: cell-based, human; settings: HEK293, PPM1A overexpression, 1.5 μM Cd^2+, EGF 5 ng/ml 5 min
# Outline: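 HEK293 in DMEM (25 mM glucose, 10% FBS, penicillin/streptomycin), 37°C, 5% CO2, transiently transfected with Flag-tagged phosphatase or control vector. 36 h post-transfection, serum-starved 12 h, 1.5 µM CdCl2 or none for 6 h, then EGF 5 ng/ml, 5 min, 37°C. Lysates immunoblotted for phospho-ERK or phospho-AKT Ser473; actin loading control; ≥3 experiments.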
# PP2A = PP2A (Homo sapiens, UniProt P67775); experiment: Cadmium inhibition assay of PP2A; type: biochemical; settings: pNPP, pH 8.0, 25°C
# Outline: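 Commercial PP2A assayed on pNPP in 0.05 M Tris/0.05 M Bis-Tris/0.1 M acetate at pH 8.0 and 25°C; EDTA (0.5 M, pH 10.0) stop; p-nitrophenol at 405 nm.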
# [5] = test system: PPM1A D239K-regulated P38 and JNK-1 phosphorylation in HEK293 cells; type: cell-based, human; settings: HEK293, PPM1A D239K overexpression, 1.5 μM Cd^2+
# Outline: as §1
# PPM1G [6] = biological target: T3, PPM1G (Homo sapiens, UniProt O15355); experiment: Dephosphorylation of pp-ERK2 protein by PPM1G in vitro; type: biochemical; settings: 1.5 μM Cd^2+, 1 mM Mn^2+, pH 8.0, 37°C
# T3 sequence (O15355 1-546): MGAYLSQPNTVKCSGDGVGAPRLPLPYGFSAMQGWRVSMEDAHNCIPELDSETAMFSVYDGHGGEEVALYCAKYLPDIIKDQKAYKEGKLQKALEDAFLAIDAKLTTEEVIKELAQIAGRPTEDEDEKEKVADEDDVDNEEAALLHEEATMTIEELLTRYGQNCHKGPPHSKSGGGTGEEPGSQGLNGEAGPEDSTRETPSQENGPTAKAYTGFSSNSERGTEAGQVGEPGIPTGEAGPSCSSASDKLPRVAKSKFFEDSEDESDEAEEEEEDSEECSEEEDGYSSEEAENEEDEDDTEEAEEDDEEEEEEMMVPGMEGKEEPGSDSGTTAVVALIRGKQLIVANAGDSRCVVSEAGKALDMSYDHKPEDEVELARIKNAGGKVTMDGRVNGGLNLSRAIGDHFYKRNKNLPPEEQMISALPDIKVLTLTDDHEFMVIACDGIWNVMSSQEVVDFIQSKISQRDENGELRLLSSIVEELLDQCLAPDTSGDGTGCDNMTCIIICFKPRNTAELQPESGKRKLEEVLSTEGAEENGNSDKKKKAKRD
# Outline: as §2
# PPM1A D239K = biological target: T4, PPM1A D239K (Homo sapiens, UniProt P35813, D239K); experiment: Dephosphorylation of pp-ERK2 protein by PPM1A D239K in vitro; type: biochemical; settings: 1.5 μM Cd^2+
# T4 sequence (P35813 1-382 D239K): T1 sequence (P35813 1-382 D282A) with D239K, A282D
# Outline: as §2
# PPM1G [7] = biological target: T3, PPM1G; experiment: PPM1G-catalyzed hydrolysis of pp-ERK and pp-P38 phospho-peptides; type: biochemical; settings: pp-ERK and pp-P38 phospho-peptide substrates
# PHLPP2 catalytic domain = biological target: T5, PHLPP2 catalytic domain (Homo sapiens, UniProt Q6ZVD8); experiment: Cadmium inhibition assay of PHLPP2 catalytic domain; type: biochemical; settings: pNPP, pH 8.0, 25°C
# T5 sequence (Q6ZVD8 784-1033): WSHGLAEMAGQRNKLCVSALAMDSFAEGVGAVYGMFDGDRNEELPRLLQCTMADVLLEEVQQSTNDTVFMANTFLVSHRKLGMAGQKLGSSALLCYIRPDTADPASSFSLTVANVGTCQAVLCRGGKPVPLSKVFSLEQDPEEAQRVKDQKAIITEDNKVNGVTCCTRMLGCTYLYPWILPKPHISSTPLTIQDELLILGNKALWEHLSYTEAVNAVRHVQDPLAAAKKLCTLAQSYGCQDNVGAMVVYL
# Outline: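 His-tagged human PHLPP2 catalytic domain (residues 784-1033) expressed from pET-30a; pNPP hydrolysis in 0.05 M Tris, 0.05 M Bis-Tris, 0.1 M acetate, pH 8.0, 25°C, stopped with 0.5 M EDTA pH 10.0; p-nitrophenol at 405 nm.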
# PPM1A [8] = biological target: T6, PPM1A (Homo sapiens, UniProt P35813); experiment: PPM1A-catalyzed hydrolysis of pp-ERK and pp-P38 phospho-peptides; type: biochemical; settings: pp-ERK and pp-P38 phospho-peptide substrates
# T6 sequence (P35813 1-382): T1 sequence (P35813 1-382 D282A) with A282D
# HEK293 cells = experiment: Cell cycle assay in PPM1A-overexpressing HEK293 cells; type: cell-based, human; settings: HEK293, PPM1A overexpression, 1.5 μM Cd^2+, 24 h
# Outline: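 HEK293 transfected with Flag-PPM1A, serum-starved 12 h (36 h post-transfection), given 1.5 µM CdCl2 for 24 h with cycling restarted by 10% FBS medium. Cells fixed in 75% ethanol at 4°C overnight, resuspended in PBS with 0.1% NaN3, stained with propidium iodide (50 µg/ml); DNA content by flow cytometry, G2/M percentage; ≥3 repeats.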
# PPM1G [9] = biological target: T3, PPM1G; experiment: PPM1G-catalyzed pNPP hydrolysis, metal ion activation and inhibition; type: biochemical; settings: PPM1G wild type, Mn^2+ as variable substrate, pH 8.0, 25°C
# Outline: (§3)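 Recombinant N-terminal His-tagged human wild-type enzyme in pNPP buffer (0.05 M Tris/0.05 M Bis-Tris/0.1 M acetate), pH 8.0, 25°C. Metal activation: Mn2+ varied 1 to 100 mM with saturating pNPP (10-40 mM), EDTA stop, 405 nm, Michaelis-Menten fit. Inhibition: pNPP fixed at 20 mM, Mn2+ varied, Cd2+ at 0, 0.25, 0.5 and 1.0 µM; double-reciprocal analysis.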
# PC12 cells = experiment: Apoptosis assay in PC12 cells; type: cell-based; settings: 1.5 or 2.5 μM Cd^2+, 24 h
# PPM1A [10] = biological target: T6, PPM1A; experiment: Dephosphorylation of pp-ERK2 protein by PPM1A in vitro; type: biochemical; settings: 1.5 μM Cd^2+, 1 mM Mn^2+, pH 8.0, 37°C, wild-type PPM1A
# Outline: as §2
# PPM1A [11] = biological target: T6, PPM1A; experiment: PPM1A-catalyzed pNPP hydrolysis, metal ion activation and inhibition; type: biochemical; settings: PPM1A wild type, Mn^2+ as variable substrate, pH 8.0, 25°C
# Outline: as §3
# Chain of PP2A (P67775 whole entry): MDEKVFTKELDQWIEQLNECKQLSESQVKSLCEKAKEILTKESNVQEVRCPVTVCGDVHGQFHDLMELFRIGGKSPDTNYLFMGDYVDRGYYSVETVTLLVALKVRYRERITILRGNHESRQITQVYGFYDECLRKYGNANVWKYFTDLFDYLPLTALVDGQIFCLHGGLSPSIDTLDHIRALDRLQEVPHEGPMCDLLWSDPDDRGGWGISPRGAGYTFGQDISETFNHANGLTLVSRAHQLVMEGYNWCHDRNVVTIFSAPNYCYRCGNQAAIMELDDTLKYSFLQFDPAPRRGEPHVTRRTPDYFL
# Chain of PP2A (P30153 2-589 partner limits assumed): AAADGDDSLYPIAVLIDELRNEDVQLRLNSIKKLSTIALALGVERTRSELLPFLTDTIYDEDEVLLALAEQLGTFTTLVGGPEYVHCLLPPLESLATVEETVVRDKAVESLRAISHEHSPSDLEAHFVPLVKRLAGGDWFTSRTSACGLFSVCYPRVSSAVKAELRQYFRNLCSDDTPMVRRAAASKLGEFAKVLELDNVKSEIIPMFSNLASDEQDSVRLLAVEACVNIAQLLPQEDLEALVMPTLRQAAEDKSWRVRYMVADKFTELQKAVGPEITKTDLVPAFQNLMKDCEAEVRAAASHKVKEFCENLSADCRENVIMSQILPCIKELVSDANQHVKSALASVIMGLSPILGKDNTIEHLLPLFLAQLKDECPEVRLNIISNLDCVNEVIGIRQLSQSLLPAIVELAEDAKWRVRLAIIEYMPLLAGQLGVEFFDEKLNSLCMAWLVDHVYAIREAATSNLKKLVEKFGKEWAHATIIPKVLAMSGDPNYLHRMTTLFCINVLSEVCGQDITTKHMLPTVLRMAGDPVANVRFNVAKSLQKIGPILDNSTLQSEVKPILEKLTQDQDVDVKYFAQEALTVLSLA
smiles,measurement,setting,value
"[Cd+2] [Cd^2+, cadmium]",effect on PPM1A block of sorbitol-induced P38 and JNK-1 phosphorylation,[1],drastically reversed
same,effect on dephosphorylation of phospho-ERK,PPM1A D282A,minimally affected
same,effect on dephosphorylation of phospho-ERK,[2],no effect
same,PC12 cell apoptosis,[3],did not promote
same,effect on PPM1A reduction of EGF-induced ERK phosphorylation,[4],reversed
same,IC50,PP2A,130 µM
same,effect on D239K block of sorbitol-induced P38 and JNK-1 phosphorylation,[5],much weaker effects
same,effect on dephosphorylation of phospho-ERK,PPM1G [6],substantially blocked
same,effect on dephosphorylation of phospho-ERK,PPM1A D239K,minimally affected
same,IC50,PPM1G [7],low micromolar range
same,IC50,PHLPP2 catalytic domain,3000 µM
same,IC50,PPM1A [8],low micromolar range
same,effect on PPM1A-induced increase in proportion of cells in G2/M,HEK293 cells,greatly reversed
same,Ki,PPM1G [9],< 1 µM and ~1 µM
same,PC12 cell apoptosis,PC12 cells,induced
same,effect on dephosphorylation of phospho-ERK,PPM1A [10],substantially blocked
same,Ki,PPM1A [11],< 1 µM and ~1 µM
